Cneo AK release – Cryptococcus neoformans cell lysis inducers, primary screen, AK release luminescence, single concentration; C. neoformans lysis, adenylate kinase release luminescence, 4 h; normalised: neutral wells 0, clomiphene wells 100; lysis activity, % at 15 µM; 0.2% of 360,000 active;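 active means mean lysis activity across replicates of at least 80%, whatever share of replicates individually reach that level; inactive means mean lysis activity below 80%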
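Assay system: C. neoformans cells. Amount: yeast cell density of 5 × 10^6 cells/mL. Technique: AK luminescence. Buffer or medium: YPD. Times: static 4 h at 37 °C with compound, 1 h detection. Dosing: single-point compound dose. Read-out: lysis from increased AK signal.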
esBAF inh – Bmi1 luciferase reporter increase in mESCs, primary screen, esBAF inhibitor project, mouse ES cells, Bmi1 luciferase knock-in, single point | 24 h; 100% = twice the neutral-well signal | reporter increase, % at 12.5 µM | 2% of 350,000 active | AID 602393, 2012; in the data active means activation above about 40%; inconclusive means no clear call, values can overlap the other calls;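 further: 0% = median of the plate's neutral control wells and 100% = double that signal; a rise in the Bmi1 reporter signal indicates esBAF inhibition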
Wnt bcat act – Wnt/beta-catenin pathway activators, primary screen, cell-based, plate reader, single point; Wnt/beta-catenin reporter cell assay, activator; activation, % at 9.35 µM; 1.2% of 300,000 active; AID 743398, 2014; in the data active means activation above about 30%, passing the limit was not always enough; inconclusive means no clear call, values can overlap the other calls;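 further: 0% = neutral control wells and 100% = positive control wells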
MITF TRPM1 HTS – activators of MITF-driven TRPM1 promoter reporter, primary screen, cell-based, SK-MEL-5, luciferase, single point | SK-MEL-5 TRPM1-promoter luciferase, 24 h; % of positive control, neutral wells = 0 | activation, % at 12.5 µM | 0.75% of 300,000 active | AID 588334, 2011;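 active means mean activation of at least 80% with every replicate also reaching 80%; inconclusive means mean reaches 80% but some replicate falls short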;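 further: 0% = neutral control wells and 100% = parthenolide positive control wells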
HIV Env fusion – inhibitors of HIV-1 Env-driven cell-cell fusion, primary screen, HeLa-JRFL effector, CEM21 target cells, luciferase. 1.1% of 360,000 active. inhibition, % at 12.3 µM;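 active means mean replicate inhibition score of at least 50 and every replicate individually at or above 50; inconclusive means only one of the two criteria met; inactive means mean below 50 and not all replicates reaching 50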;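 further: 0% = plate neutral controls and 100% = maraviroc near 300 nM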
ERAP1 HTS inh – human ERAP1 aminopeptidase inhibitors, primary screen, biochemical, single point, plate reader. inhibition, % at 10.7 µM. AID 652197, 2013. recombinant ERAP1, Leu-AMC fluorescence, 60 min. 0.15% of 340,000 active;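 active means mean replicate inhibition of at least 30%, or all replicates individually reaching that 30% level; inactive means mean below 30% and not every replicate reaching it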;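 further: 0% = neutral control wells and 100% = L-leucinethiol positive control wells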
Target sequence (Q9NZ08 whole entry, looked up): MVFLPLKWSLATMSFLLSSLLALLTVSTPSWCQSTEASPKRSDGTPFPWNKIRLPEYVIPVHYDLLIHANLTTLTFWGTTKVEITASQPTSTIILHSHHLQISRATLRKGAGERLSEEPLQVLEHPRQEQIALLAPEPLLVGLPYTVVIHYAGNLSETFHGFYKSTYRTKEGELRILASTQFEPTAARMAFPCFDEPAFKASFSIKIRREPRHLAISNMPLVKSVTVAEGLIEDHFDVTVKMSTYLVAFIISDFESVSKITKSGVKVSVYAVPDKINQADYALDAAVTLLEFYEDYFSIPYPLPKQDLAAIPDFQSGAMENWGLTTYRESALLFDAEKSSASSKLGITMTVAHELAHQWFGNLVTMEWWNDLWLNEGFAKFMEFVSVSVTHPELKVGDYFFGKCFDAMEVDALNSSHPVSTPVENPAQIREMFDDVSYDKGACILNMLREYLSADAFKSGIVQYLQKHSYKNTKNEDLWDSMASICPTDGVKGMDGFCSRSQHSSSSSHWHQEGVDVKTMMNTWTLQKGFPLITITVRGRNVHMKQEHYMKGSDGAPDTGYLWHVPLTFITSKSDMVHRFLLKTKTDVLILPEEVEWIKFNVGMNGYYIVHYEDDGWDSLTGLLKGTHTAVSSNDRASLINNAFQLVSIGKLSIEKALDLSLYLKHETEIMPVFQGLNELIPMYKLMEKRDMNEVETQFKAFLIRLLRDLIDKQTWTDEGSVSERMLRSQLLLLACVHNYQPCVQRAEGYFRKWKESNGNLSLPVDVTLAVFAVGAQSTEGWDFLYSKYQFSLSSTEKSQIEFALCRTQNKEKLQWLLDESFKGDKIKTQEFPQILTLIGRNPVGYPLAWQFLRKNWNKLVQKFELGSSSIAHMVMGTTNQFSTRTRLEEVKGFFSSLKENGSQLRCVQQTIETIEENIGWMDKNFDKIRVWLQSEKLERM
* = called active by the depositor; ? = inconclusive; nt = no result shown; [ ] = another dose, or the depositor's remark. Compounds with a hit are over-represented: about 3.5% of the library has one in this group of screens.

SMILES	Cneo AK release	esBAF inh	Wnt bcat act	MITF TRPM1 HTS	HIV Env fusion	ERAP1 HTS inh
COc1cc2c(cc1OC)CN(C(=O)[C@@H]1[C@H]3C(=O)O[C@H](c4ccccc4)[C@H](c4ccccc4)N3[C@H](c3ccc(OCCO)cc3)[C@@]13C(=O)Nc1ccc(C#CCNC(N)=O)cc13)CC2	-2	nt	nt	nt	5[16.7 µM]	2
O=C(Nc1nc(-c2nc3ccccc3s2)cs1)c1ccco1	-1	52*	-3	nt	-66	-1
CCOc1ccc(CCN2C(=S)N([C@@H](Cc3ccccc3)CN3CCC[C@@H]3CN3C(=S)NC[C@@H]3Cc3ccc(O)cc3)C[C@@H]2CC(C)C)cc1	-1	-16	-11	nt	64*	nt
CSc1ccccc1-c1nnc(-c2ccc(C)cc2)o1	nt	nt	nt	51	nt	nt
COCC(=O)N(C)C[C@@H]1Oc2cc(C3=CCCCC3)ccc2S(=O)(=O)N([C@H](C)CO)C[C@@H]1C	-2	4	nt	nt	1[16.7 µM]	2
O=C(O)C[C@H]1CC[C@H](NC(=O)CCN2CCCCC2)[C@@H](CO)O1	nt	nt	nt	nt	nt	2
C=CCOc1ccccc1/C=N/NC(=O)c1ccc(Cl)cc1Cl	0	-2	2	2	-11	nt
CC(C)OP(=O)(Nc1cccc2ccccc12)OC(C)C	0	nt	67*	-4	94*	5
Cc1cc([N+](=O)[O-])ccc1NC(=O)c1csc(C)c1C	-3	nt	22	124*	-23	-2
CCc1ccc(NC(=O)c2cc(C)on2)cc1	-4	10	0	?	nt	3
CC(=O)Nc1cccc(C)c1	0	3	3	2	nt	2
Cc1ccc(-c2nn(-c3ccccc3)cc2C=O)o1	-3	?	46*	22	-107	-3
COCC1CCCN(Cc2cn(Cc3ccccc3)nc2-c2cc3ccccc3o2)C1 (stereo unspecified)	-3	-8	-1	15	58*	-5
CO[C@@H]1CN(C)C(=O)c2cc(NS(=O)(=O)c3ccccc3C)ccc2OC[C@@H](C)NC[C@@H]1C	-1	0	nt	nt	nt	3
CC(=O)c1cccc(-c2csc(N3CCC(C(N)=O)CC3)n2)c1	0	-3	4	5	nt	2
COc1ccc(Cl)cc1C1=NOC2(CCC2)C(=O)N1Cc1ccc(NC(C)=O)cc1	0	2	-3	nt	67*	nt
Cc1nn(-c2ccccc2)c2sc(C(=O)N3CCCCC3)cc12	0	45*	-2	19	nt	nt
Nc1nnc(SCCCC(=O)c2ccc(F)cc2)s1	nt	nt	8	20	nt	2
C[C@@H]1CN([C@H](C)CO)S(=O)(=O)c2ccc(-c3ccccc3)cc2O[C@H]1CN(C)S(C)(=O)=O	8	-3	nt	nt	20[16.7 µM]	-35
CCCNC(=O)Nc1cccc(C(=O)OC)c1	nt	nt	34*	5	1	-2
CCC(=O)Nc1nc2ccc3nc(C)sc3c2s1	-2	46*	22	44	-106	nt
O=C(NC1CCCC1)c1cc(-c2cccc(Cl)c2)on1	-2	78*	25	127*	-48	5
COc1ccccc1NC(=O)c1ccc2[nH]c(C)c(C)c2c1	-4	66*	40*	28	-93	2
CCCN1C[C@H](C)[C@H](OC)CN(C)C(=O)c2cc(NC(=O)NC3CCCCC3)ccc2OC[C@@H]1C	-4	-13	nt	nt	nt	0
C[C@@H]1CCCCO[C@H](CN(C)S(=O)(=O)c2cccs2)[C@H](C)CN([C@H](C)CO)C(=O)c2cc(NC(=O)Cc3ccccc3)ccc2O1	-4	5	nt	nt	4[16.7 µM]	nt
SMILES	Cneo AK release	esBAF inh	Wnt bcat act	MITF TRPM1 HTS	HIV Env fusion	ERAP1 HTS inh
COc1ccc(NC(=O)CN(C)C(=O)Cn2cnc3c2c(=O)n(C)c(=O)n3C)cc1	nt	nt	-1	-5	-2	7
COc1ccc(NC(=O)Nc2cccc3c2O[C@H](CN(C)C)[C@H](C)CN([C@@H](C)CO)C3=O)cc1	-5	-1	nt	nt	nt	1
O=C(O)c1cc(/C=C/c2ccc(N3CCOCC3)c([N+](=O)[O-])c2)nc2ccccc12	-5	nt	34*	-1	-6	2
CCOC(=O)c1c(NCC2CCCO2)c2ccccc2[nH]c1=O (stereo unspecified)	nt	nt	nt	40	nt	nt
COc1cccc(C(=O)Nc2ccc(C(=O)c3ccccc3)cc2)c1	-6	42*	6	nt	1	3
C[C@H]1CN([C@@H](C)CO)S(=O)(=O)c2ccc(/C=C/c3ccccc3)cc2O[C@H]1CN(C)C(=O)C1CC1	3	6	nt	nt	15[16.7 µM]	-2
C[C@@H]1CCCCO[C@H](CN(C)C(=O)Nc2ccc(C(F)(F)F)cc2)[C@@H](C)CN([C@@H](C)CO)C(=O)c2cc(NS(=O)(=O)c3ccc(F)cc3)ccc2O1	-1	-3	nt	nt	7[16.7 µM]	-2
CCC(=O)N1Cc2cc(C(=O)N3CCN(C)CC3)nc(-c3cccc(-c4cccnc4)c3)c2[C@H]1CCO	nt	nt	nt	nt	nt	-3
CCCC#Cc1ccc2c(c1)[C@@H]1[C@@H](CCN1C(=O)CC1CC1)[C@@H](CO)N2C	0	-5	nt	nt	nt	0
Cc1cc(C(=O)NCCc2ccccc2)ccc1[N+](=O)[O-]	-3	25	17	92*	nt	-1
O=C(OCC(=O)N1CCN(Cc2ccccc2)CC1)c1cc(Cl)ccc1[N+](=O)[O-]	6	-1	37*	-1	nt	0
Cc1noc(C)c1NC(=O)Nc1cccc2c1O[C@@H](CN(C)C(=O)Nc1ccc3c(c1)OCO3)[C@H](C)CN([C@H](C)CO)C2=O	0	-3	nt	nt	12[16.7 µM]	0
COc1ccccc1NC(=O)c1cc[n+](C)cc1	4	-4	-2	nt	-15	103*
CCc1ccc(N(C(=O)c2snc(C(N)=O)c2N)C(C(=O)NC2CCCC2)c2ccco2)cc1 (stereo unspecified)	-2	4	-1	-5	56*	1
O=C(c1cccs1)n1nc(-c2ccc(Cl)cc2)nc1NCc1ccco1	nt	nt	52*	nt	-109	nt
O=C(NCc1ccco1)c1ccc(Cn2c(=O)c3ccccc3n(Cc3cccc(F)c3)c2=O)cc1	0	-6	nt	nt	85*	nt
O=C(Nc1ccc2c(c1)OCCO2)C1CC(c2ccccc2Cl)=NO1 (stereo unspecified)	-1	60*	11	?	-19	-5
COc1ccccc1C(=O)N1CCN(C(=O)c2oc3ccc(C)cc3c2C)CC1	-3	-3	-2	10	66*	1
O=C(NCC[C@@H]1CC[C@H](NS(=O)(=O)Cc2ccccc2)[C@@H](CO)O1)C1CCC1	nt	3	nt	nt	-1[16.7 µM]	nt
C[C@H](CO)N1C[C@H](C)[C@@H](CN(C)C(=O)Nc2ccc(F)cc2)Oc2ncc(Br)cc2C1=O	-3	3	nt	nt	-7[16.7 µM]	1
